Consider ten molecules from ChEMBL document CHEMBL1138835, “Inhibitors of multiple mutants of Plasmodium falciparum dihydrofolate reductase and their antimalarial activities” (J Med Chem, 2004).

For assay [1], the system named is KB. The assay is described as follows: Relative antiplasmodial activity to cytotoxicity in Plasmodium falciparum TM4/8.2 infected KB cells. The format is functional.
The target in assay [2] is Bifunctional dihydrofolate reductase-thymidylate synthase (Plasmodium falciparum K1, UniProt P13922, C59R/I164L/N51I/S108N). The assay is described as follows: Binding affinity towards mutant dihydrofolate reductase (N51I+C59R+S108N+I164L DHFR) of Plasmodium falciparum.
For assay [3], the system named is BC. The assay can be described thus: Relative antiplasmodial activity to cytotoxicity in Plasmodium falciparum Csl-2 infected BC cells. Format: functional.
Assay [4] has as its target Bifunctional dihydrofolate reductase-thymidylate synthase (Plasmodium falciparum K1, UniProt P13922, A16V/S108T). The assay can be described thus: Binding affinity towards mutant dihydrofolate reductase (A16V+S108T DHFR) of Plasmodium falciparum.
Assay [5] has as its system BC. The assay can be described thus: In vitro cytotoxicity against BC cell line. As to conditions: Homo sapiens.
In assay [6] the test system is Vero. The assay is described as follows: In vitro cytotoxicity against Plasmodium falciparum infected vero cell line. Format: functional, cell-based. As to conditions: Chlorocebus sabaeus. Summed up: (§1)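 Cytotoxicity (IC50, μM) run against three mammalian lines: Vero (African green monkey kidney fibroblasts), KB (human epidermoid carcinoma) and BC (human breast cancer). Testing followed the Skehan et al. protocol.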

Assay [7] relates to KB. The assay can be described thus: Relative antiplasmodial activity to cytotoxicity in Plasmodium falciparum V1/S infected KB cells. The format is functional.
In assay [8] the test system is KB. The assay is described as follows: Relative antiplasmodial activity to cytotoxicity in Plasmodium falciparum Csl-2 infected KB cells. Format: functional.
The subject of assay [9] is Bifunctional dihydrofolate reductase-thymidylate synthase (Plasmodium falciparum K1), P13922 [UNDEFINED MUTATION]. The assay can be described thus: Ratio of binding affinity for mutant (N51I+C59R+S108N+I164L) to that of wild type dihydrofolate reductase. The gist of the method:
(§2)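 Each ratio is Ki for the mutant PfDHFR divided by Ki for wild-type PfDHFR. The recombinant enzymes were expressed in E. coli BL21(DE3)pLysS and purified on methotrexate-Sepharose. Ki was derived assuming inhibitors compete with substrate binding.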

In assay [10] the test system is Vero. The assay can be described thus: Relative antiplasmodial activity to cytotoxicity in Plasmodium falciparum Csl-2 infected Vero cells. Format: functional.
The target in assay [11] is Bifunctional dihydrofolate reductase-thymidylate synthase (Plasmodium falciparum K1, UniProt P13922, C59R/I164L/S108N). The assay is described as follows: Binding affinity towards mutant dihydrofolate reductase (C59R+S108N+I164L DHFR) of Plasmodium falciparum.
Assay [12] deals with Bifunctional dihydrofolate reductase-thymidylate synthase (Plasmodium falciparum K1), P13922 [UNDEFINED MUTATION]. The assay can be described thus: Ratio of binding affinity for mutant (A16V+S108T) to that of wild type dihydrofolate reductase. Summed up:
as §2

The test system of assay [13] is BC. The assay is described as follows: Relative antiplasmodial activity to cytotoxicity in Plasmodium falciparum TM4/8.2 infected BC cells. The format is functional.
Assay [14] has as its target Bifunctional dihydrofolate reductase-thymidylate synthase (Plasmodium falciparum K1) (UniProt P13922). The assay is described as follows: Ratio of binding affinity for mutant (N51I+C59R+S108N) to that of wild type dihydrofolate reductase. Summed up: as §2
The test system of assay [15] is Vero. The assay can be described thus: Relative antiplasmodial activity to cytotoxicity in Plasmodium falciparum TM4/8.2 infected Vero cells. The format is functional.
Assay [16] concerns Bifunctional dihydrofolate reductase-thymidylate synthase (Plasmodium falciparum K1), P13922 [UNDEFINED MUTATION]. The assay is described as follows: Ratio of binding affinity for mutant (C59R+S108N+I164L) to that of wild type dihydrofolate reductase. Summed up: as §2
Assay [17] deals with Bifunctional dihydrofolate reductase-thymidylate synthase (Plasmodium falciparum K1, UniProt P13922, C59R/N51I/S108N). The assay is described as follows: Binding affinity towards mutant dihydrofolate reductase (N51I+C59R+S108N DHFR) of Plasmodium falciparum.
For assay [18], the system named is KB. The assay can be described thus: In vitro cytotoxicity against Plasmodium falciparum infected KB cell line. The note with it: Homo sapiens. Format: functional, cell-based. Summed up:
as §1

For assay [19], the system named is Vero. The assay is described as follows: Relative antiplasmodial activity to cytotoxicity in Plasmodium falciparum V1/S infected Vero cells. The format is functional.

Bifunctional dihydrofolate reductase-thymidylate synthase (Plasmodium falciparum K1), sequence (P13922 whole entry, looked up): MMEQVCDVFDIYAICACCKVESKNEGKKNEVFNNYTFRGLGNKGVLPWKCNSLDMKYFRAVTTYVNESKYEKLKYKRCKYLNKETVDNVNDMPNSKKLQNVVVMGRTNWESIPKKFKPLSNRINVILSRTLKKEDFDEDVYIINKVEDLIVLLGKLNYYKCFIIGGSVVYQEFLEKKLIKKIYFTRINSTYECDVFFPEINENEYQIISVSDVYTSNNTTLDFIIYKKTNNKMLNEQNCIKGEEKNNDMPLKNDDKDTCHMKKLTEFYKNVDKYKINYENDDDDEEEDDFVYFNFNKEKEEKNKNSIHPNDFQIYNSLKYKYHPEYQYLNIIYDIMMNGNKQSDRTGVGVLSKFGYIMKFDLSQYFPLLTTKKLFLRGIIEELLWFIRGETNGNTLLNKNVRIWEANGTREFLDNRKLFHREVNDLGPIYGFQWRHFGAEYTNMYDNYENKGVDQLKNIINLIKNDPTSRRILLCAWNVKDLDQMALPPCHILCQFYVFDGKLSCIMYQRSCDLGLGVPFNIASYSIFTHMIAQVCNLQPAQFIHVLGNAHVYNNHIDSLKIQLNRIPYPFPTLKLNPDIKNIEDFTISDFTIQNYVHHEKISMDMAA
Bifunctional dihydrofolate reductase-thymidylate synthase (Plasmodium falciparum K1), P13922 [UNDEFINED MUTATION], sequence (P13922 whole entry, looked up, stated change not applied): as the sequence (P13922 whole entry, looked up) above
Bifunctional dihydrofolate reductase-thymidylate synthase (Plasmodium falciparum K1, UniProt P13922, A16V/S108T), sequence (P13922 whole entry, looked up, stated change not applied): as the sequence (P13922 whole entry, looked up) above
Bifunctional dihydrofolate reductase-thymidylate synthase (Plasmodium falciparum K1, UniProt P13922, C59R/I164L/N51I/S108N), sequence (P13922 whole entry, looked up, stated change not applied): as the sequence (P13922 whole entry, looked up) above
Bifunctional dihydrofolate reductase-thymidylate synthase (Plasmodium falciparum K1, UniProt P13922, C59R/I164L/S108N), sequence (P13922 whole entry, looked up, stated change not applied): as the sequence (P13922 whole entry, looked up) above
Bifunctional dihydrofolate reductase-thymidylate synthase (Plasmodium falciparum K1, UniProt P13922, C59R/N51I/S108N), sequence (P13922 whole entry, looked up, stated change not applied): as the sequence (P13922 whole entry, looked up) above

Usually Ki stands for a measure of affinity in units of concentration, obtained from inhibition or displacement. The low end stands for tighter binding, the high end for weaker binding. What is called IC50 is the midpoint of a concentration-inhibition curve. `CCCC1(C)N=C(N)N=C(N)N1c1cccc(Cl)c1` (stereo not given): the Safety ratio is given as 611 in the assay on KB [1]; 221 in the assay with BC [3]; 1.1 in the assay with KB [7]; 379 with KB [8]; above 1724 in the assay on Vero [10]; 356 in the assay with BC [13]. Moreover, the Safety ratio in the assay with Vero [15] was above 2778; in the assay on Vero [19], 454. Also, the Ki in assay [2] was 39.4 nM; in [4], 471 nM; in assay [11], 33.1 nM; in [17], 9.7 nM. Further, the IC50 with BC [5] is 64000 nM; in the assay with Vero [6] it was above 500000 nM; in the assay on KB [18], 110000 nM. The Ratio worked out at 8.53 in assay [9], 102 in [12], 2.1 in [14] and 7.2 in assay [16].
As to `NC1=NC(c2cccc(Oc3ccc(Cl)cc3)c2)N(c2cccc(Cl)c2)C(N)=N1` (stereo not given), the Safety ratio in the assay with KB [1] was found to be 1.8; with BC [3], 3.2; with KB [7], 2.2; with KB [8] it was 2.3; with Vero [10], 10; with BC [13], 2.6. For the same molecule, the Safety ratio is 7.9 in the assay with Vero [15] and 9.7 in the assay with Vero [19]. The Ki in assay [2] was determined as 8 nM; in [4] it was 3.5 nM; in assay [11], 5.1 nM; in [17], 1.9 nM. The IC50 in the assay on BC [5] worked out at 10000 nM; in the assay on Vero [6], 31000 nM; in the assay on KB [18], 7000 nM. Also, the Ratio in assay [9] worked out at 6.1; in [12], 2.7; in assay [14], 1.5; in assay [16], 3.9.
For `CCCCCCC1(C)N=C(N)N=C(N)N1c1cccc(Cl)c1` (stereo not given), the Safety ratio turned out to be 66.7 in the assay with KB [1]; 4.5 in the assay with BC [3]; 1.3 with KB [7]; 8.2 with KB [8]; 469 in the assay on Vero [10]; 36.7 with BC [13]. Also, the Safety ratio in the assay on Vero [15] worked out at 3833; in the assay on Vero [19] it was 71.9. The Ki in [2] stood at 15.9 nM; in assay [4], 101 nM; in [11], 12.1 nM; in [17] it was 5.5 nM. For the same molecule, the IC50 worked out at 2200 nM in the assay with BC [5], 230000 nM in the assay on Vero [6] and 4000 nM with KB [18]. In addition, the Ratio in assay [9] amounted to 6.58; in assay [12] it was 41.9; in assay [14], 2.3; in assay [16], 5.
Regarding `NC1=NC(c2ccc(Oc3ccccc3)cc2)N(c2cccc(Cl)c2)C(N)=N1` (stereo not given), the Safety ratio in the assay with KB [1] is reported as 6.2; in the assay with BC [3] it was 1.6; in the assay with KB [7] it was 1.2; with KB [8] it was 1.2; in the assay on Vero [10] it was above 15.2; in the assay with BC [13] it was 8.3. The results for the Safety ratio in the assay with Vero [15] and in the assay with Vero [19] were above 76.9 and above 15.2, respectively. In addition, the Ki in [2] stood at 1.3 nM; in [4], 2.7 nM; in assay [11], 0.3 nM; in assay [17], 0.9 nM. In addition, the IC50 with BC [5] was 5300 nM; with Vero [6], above 50000 nM; with KB [18] it was 4000 nM. For the same molecule, the Ratio in [9] amounted to 1.9; in assay [12] it was 3.9; in assay [14] it was 1.2; in [16] it was 0.5.
Turning to `CCCCCCCC1N=C(N)N=C(N)N1c1cccc(Cl)c1` (stereo not given), the Safety ratio in the assay on KB [1] is recorded as 25; with BC [3], 12.9; in the assay with KB [7] it was 0.4; with KB [8] it was 7.1; with Vero [10], above 357; in the assay with BC [13], 45. For the same molecule, the Safety ratio in the assay on Vero [15] is reported as above 1250; with Vero [19], above 20. Moreover, the Ki amounted to 0.8 nM in assay [2], 3.8 nM in assay [4], 0.3 nM in assay [11] and 1 nM in assay [17]. Besides, the IC50 is 1800 nM in the assay on BC [5], above 50000 nM in the assay with Vero [6] and 1000 nM in the assay with KB [18]. In addition, the Ratio in assay [9] worked out at 0.3; in [12] it was 1.4; in [14], 0.4; in assay [16], 0.1.
As for `NC1=NC(c2cccc(Oc3cccc(C(F)(F)F)c3)c2)N(c2cccc(Cl)c2)C(N)=N1` (stereo not given), the Safety ratio with KB [1] is given as 1.9; in the assay on BC [3] it was 1.9; in the assay on KB [7] it was 1.9; with KB [8], 1.8; with Vero [10], 8.8; in the assay on BC [13], 2. The Safety ratio in the assay with Vero [15] and in the assay on Vero [19] was 9.4 in each case. The Ki in [2] was 4.8 nM; in [4], 6.5 nM; in assay [11], 0.6 nM; in assay [17], 2 nM. The half-maximal inhibitory concentration (IC50) in the assay with BC [5] worked out at 6400 nM; in the assay on Vero [6], 30000 nM; in the assay with KB [18] it was 6000 nM. Further, the Ratio in [9] is 1.8; in assay [12], 2.4; in [14], 0.7; in assay [16], 0.2.
Consider `NC1=NC(c2ccc(Oc3ccccc3)cc2)N(c2ccc(Cl)cc2)C(N)=N1` (stereo not given), for which the Safety ratio in the assay on KB [1] is reported as 58.3; with BC [3] it was 1.8; in the assay on KB [7] it was 1; in the assay on KB [8] it was 1.5; in the assay with Vero [10] it was above 10.4; in the assay with BC [13], 71.7. For the same molecule, the Safety ratio in the assay with Vero [15] was above 417; in the assay with Vero [19], above 7.2. Also, the Ki was 222 nM in [2], 3.8 nM in [4], 145 nM in [11] and 29.3 nM in assay [17]. Also, the results for the IC50 with BC [5], with Vero [6] and in the assay on KB [18] were 8600 nM, above 50000 nM and 7000 nM, respectively. The Ratio is 555 in assay [9], 9.5 in [12], 73.1 in [14] and 363 in assay [16].
Consider `NC1=NC(c2cccc(OCCCOc3cc(Cl)c(Cl)cc3Cl)c2)N(c2cccc(Cl)c2)C(N)=N1` (stereo not given), for which the Safety ratio with KB [1] is 2.3; with BC [3] it was 1.9; in the assay on KB [7], 0.8; with KB [8], 1.3; with Vero [10] it was 3.5; in the assay with BC [13] it was 3.3. Besides, the Safety ratio was found to be 6 in the assay with Vero [15] and 2.1 with Vero [19]. For the same molecule, the Ki in assay [2] came out at 4.5 nM; in assay [4], 2.6 nM; in [11], 2.2 nM; in assay [17], 2 nM. Also, the IC50 in the assay on BC [5] was 10000 nM; with Vero [6], 18000 nM; with KB [18], 7000 nM. Moreover, the Ratio was determined as 1.1 in assay [9], 0.7 in [12], 0.5 in assay [14] and 0.6 in [16].
For the molecule `NC1=NC(c2cccc(Oc3cc(Cl)cc(Cl)c3)c2)N(c2cccc(Cl)c2)C(N)=N1` (stereo not given), the Safety ratio is 1.1 in the assay on KB [1]; 2.6 with BC [3]; 1.5 in the assay on KB [7]; 1.5 with KB [8]; 7.2 in the assay on Vero [10]; 1.8 in the assay with BC [13]. Further, the Safety ratio with Vero [15] is on record as 5.1; in the assay on Vero [19], 7.2. The inhibitory constant (Ki) is 2.7 nM in assay [2], 4.7 nM in assay [4], 0.6 nM in assay [11] and 1 nM in [17]. Moreover, the IC50 with BC [5] is 10000 nM; with Vero [6] it was 28000 nM; in the assay on KB [18], 6000 nM. The Ratio in [9] turned out to be 1.5; in assay [12], 2.6; in assay [14] it was 0.6; in assay [16], 0.3.
In the case of `NC1=NC(c2cccc(Oc3ccc(Cl)cc3)c2)N(c2ccc(Cl)cc2)C(N)=N1` (stereo not given), the Safety ratio in the assay on KB [1] is 1.4; in the assay on BC [3], 1.8; with KB [7], 1.1; in the assay with KB [8], 1; in the assay on Vero [10] it was 7.8; in the assay on BC [13], 2.5. For the same molecule, the Safety ratio stood at 11.1 in the assay on Vero [15] and 8.2 with Vero [19]. The Ki in [2] was found to be 121 nM; in [4], 7.5 nM; in [11], 151 nM; in [17] it was 85.5 nM. The IC50 in the assay with BC [5] was 7000 nM; in the assay on Vero [6], 31000 nM; in the assay with KB [18], 4000 nM. The Ratio in assay [9] stood at 86.4; in assay [12] it was 5.4; in assay [14], 61.1; in assay [16], 108.
